One experiment has as its system A-431. The experiment in a line: Antiproliferative activity against human A431 cells expressing wild type EGFR assessed as cell growth inhibition measured after 72 hrs by MTT assay. It counts as functional, cell-based. The conditions noted are these: A-431, 72 h. A digest of the protocol: (§1)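 Cells were seeded at 3000–8000/well and allowed 24 h, then exposed to serial compound concentrations for 72 h. MTT (5 mg/mL stock in PBS) was added for 4 h, supernatant removed and DMSO added. IC50, defined as 50% growth inhibition, was derived by nonlinear regression (log inhibitor vs response).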
On the technique in general: Tetrazolium assays rely on reduction of a dye to a coloured formazan, in cell work by metabolically active cells.

Experiment [1] has as its system NCI-H1975. Nature of the experiment: Antiproliferative activity against human H1975 cells expressing EGFR L858R/T790M mutant assessed as cell growth inhibition measured after 72 hrs by MTT assay. The conditions noted are these: NCI-H1975, 72 h. It counts as functional, cell-based. A digest of the protocol:
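MTT assay on H1975 cells grown in RPMI-1640 with 10% heat-inactivated FBS and 1% penicillin-streptomycin at 37 °C and 5% CO₂. Cells were seeded at 3000–8000 per well and left 24 h, then exposed to a concentration series for 72 h. MTT (5 mg/mL stock in PBS) was added for 4 h, supernatant removed and formazan dissolved in DMSO. IC50 was fitted by nonlinear regression (log inhibitor vs response).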

A further experiment deals with HepG2. Nature of the experiment: Antiproliferative activity against human HepG2 cells expressing VEGFR2 assessed as cell growth inhibition measured after 72 hrs by MTT assay. It counts as functional, cell-based. To be noted: HepG2, 72 h. A digest of the protocol:
as §1

Experiment [2] deals with von Hippel-Lindau disease tumor suppressor/Epidermal growth factor receptor (Homo sapiens), P00533+P40337 [UNDEFINED MUTATION]. The experiment in a line: Protac activity at VHL/EGFR del19 mutant in human HCC827 cells assessed as induction of EGFR degradation at 33 nM incubated for 24 hrs measured following drug wash-out for 24 hrs by Western blot analysis. The format is cell-based. A digest of the protocol: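 HCC827 cells (RPMI-1640, 10% heat-inactivated FBS, 1% sodium pyruvate, 1% glutamine, 37 °C, 5% CO₂) treated at 33 nM for 24 h. Medium then replaced with compound-free medium, and protein harvested at the stated times. EGFR read by Western blot; n = 2.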
For orientation: In western blotting, separated proteins are transferred to a membrane and probed.

In experiment [3] the test system is HCC827. The experiment in a line: Induction of cell cycle arrest in human HCC827 cells assessed as accumulation at G1 phase at 10 to 100 nM measured after 48 hrs by propidium iodide staining based flow cytometry analysis. To be noted: dose 10-100 nM. The format is functional. A digest of the protocol: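 Cell cycle: cells were seeded at 0.5–1 × 10⁶ per well for 24 h, then treated 48 h. They were collected and washed twice in PBS, stained with PI/RNase at 37 °C for 15 min, and analysed by flow cytometry. n = 2.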
On the technique in general: A flow cytometer gives signals particle by particle.

Experiment [4] relates to HCC827. Nature of the experiment: Inhibition of colony formation in human HCC827 cells at 1 nM incubated for 15 days by crystal violet staining based analysis. The format is functional, cell-based. The conditions noted are these: time 15.0 day. A digest of the protocol: (§2)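 Colony formation: 200 cells per well were seeded and incubated 24 h, then kept with compound for 15 days. After three PBS washes, cells were fixed in cold 75% ethanol and stained with 0.1% crystal violet in water for 1 h. Colonies were counted.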

Experiment [5] relates to NCI-H1975. Nature of the experiment: Inhibition of colony formation in human NCI-H1975 cells at 100 nM incubated for 15 days by crystal violet staining based analysis. The format is functional, cell-based. To be noted: time 15.0 day. A digest of the protocol:
as §2

In experiment [6] the test system is von Hippel-Lindau disease tumor suppressor/Epidermal growth factor receptor (Homo sapiens), P00533+P40337 [UNDEFINED MUTATION]. Nature of the experiment: Protac activity at VHL/EGFR del19 mutant in human HCC827 cells assessed as induction of EGFR degradation at 33 nM measured after 24 hrs by Western blot analysis. It counts as cell-based. A digest of the protocol: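 HCC827 cells seeded at 0.5–1 × 10⁶ per well, grown 24 h, then treated at the stated concentrations for 24 h. EGFR^del19 level by Western blot with anti-EGFR antibody and β-actin loading control.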

The test system is the same in experiment [7]. The experiment in a line: Protac activity at VHL/EGFR del19 mutant in human HCC827 cells assessed as maximal induction of EGFR degradation at 33 nM measured after 48 hrs by Western blot analysis. It counts as cell-based. A digest of the protocol: (§3)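 HCC827 cells seeded at 0.5–1 × 10⁶ per well, then treated at the stated concentrations for 48 h. EGFR by Western blot; n = 3. DC₅₀ (concentration giving 50% EGFR loss) by nonlinear regression, log(inhibitor) vs response.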

For experiment [8], the target named is von Hippel-Lindau disease tumor suppressor/Epidermal growth factor receptor (Homo sapiens, UniProt P00533+P40337). The experiment in a line: Protac activity at VHL/EGFR del19 mutant in human HCC827 cells assessed as induction of EGFR degradation measured after 48 hrs by Western blot analysis. The format is cell-based. A digest of the protocol:
as §3

Experiment [9] concerns the target von Hippel-Lindau disease tumor suppressor/Epidermal growth factor receptor (Homo sapiens, UniProt P00533+P40337, T790M/L858R). The experiment in a line: Protac activity at VHL/EGFR L858R/T790M mutant in human H1975 cells assessed as induction of degradation of EGFR incubated for 48 hrs by Western blot analysis. The format is cell-based. To be noted: nci-h1975. A digest of the protocol: (§4)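 H1975 cells exposed to the stated concentrations for 48 h. EGFR by Western blot; n = 3. DC₅₀ by nonlinear regression, log(inhibitor) vs response.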

Experiment [10] relates to von Hippel-Lindau disease tumor suppressor/Epidermal growth factor receptor (Homo sapiens), P00533+P40337 [L858R,T790M]. Nature of the experiment: Protac activity at VHL/EGFR L858R/T790M mutant in human H1975 cells assessed as maximal induction of degradation of EGFR incubated for 48 hrs by Western blot analysis relative to control. It counts as cell-based. To be noted: NCI-H1975. A digest of the protocol:
as §4

For experiment [11], the system named is von Hippel-Lindau disease tumor suppressor/Epidermal growth factor receptor (Homo sapiens), P00533+P40337 [UNDEFINED MUTATION]. Nature of the experiment: Protac activity at VHL/EGFR del19 mutant in human HCC827 cells assessed as induction of EGFR degradation by measuring reduction in EGFR phosphorylation at 3 nM incubated for 48 hrs by Western blot analysis. It counts as cell-based. A digest of the protocol: (§5)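 HCC827 or H1975 cells treated at the stated concentrations for 48 h. Lysates probed by Western blot for EGFR, P-EGFR, Akt and P-Akt (each 1:1000); n = 2.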

For experiment [12] the test system is unchanged. Nature of the experiment: Protac activity at VHL/EGFR del19 mutant in human HCC827 cells assessed as induction of EGFR degradation by measuring reduction in Akt phosphorylation at 3 nM incubated for 48 hrs by Western blot analysis. The format is cell-based. A digest of the protocol:
as §5

Experiment [13] deals with HCC827. Nature of the experiment: Effect on Akt protein expression in human HCC827 cells at 0.003 to 0.33 uM incubated for 48 hrs by Western blot analysis. The format is functional, cell-based. The conditions noted are these: dose 0.003-0.33 µM.
The subject of experiment [14] is von Hippel-Lindau disease tumor suppressor/Epidermal growth factor receptor (Homo sapiens), P00533+P40337 [L858R,T790M]. The experiment in a line: Protac activity at VHL/EGFR L858R/T790M mutant in human H1975 cells assessed as induction of degradation of EGFR at 0.33 to 1 uM incubated for 24 hrs by Western blot analysis. It counts as cell-based. To be noted: NCI-H1975, dose 0.33-1 µM. A digest of the protocol:
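H1975 cells, after 24 h seeding, treated at the stated concentrations for 24 h. EGFR by Western blot with β-actin loading control.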

Experiment [15] has as its system von Hippel-Lindau disease tumor suppressor/Epidermal growth factor receptor (Homo sapiens), P00533+P40337 [UNDEFINED MUTATION]. Nature of the experiment: Protac activity at VHL/EGFR del19 mutant in human HCC827 cells assessed as induction of EGFR degradation at 0.033 uM pretreated with VHL ligand, VHL-L for 2 hrs followed by incubation with compound for 24 hrs by Western blot analysis. It counts as cell-based.

Experiment [16] has the same test system. Nature of the experiment: Protac activity at VHL/EGFR del19 mutant in human HCC827 cells assessed as induction of EGFR degradation at 0.033 uM pretreated with autophagy inhibitor, chloroquine for 2 hrs followed by incubation with compound for 24 hrs by Western blot analysis. It counts as cell-based.

Consider one compound from ChEMBL document CHEMBL4706553, “Discovery of potent small molecule PROTACs targeting mutant EGFR” (Eur J Med Chem, 2020).

By IC50 is commonly meant the point on the concentration scale where inhibition reaches its midpoint. As a reminder, the DC50 is the concentration giving 50% degradation.

Active and inactive are the calls of the source. Some results are limits rather than exact numbers.

For `Cc1ncsc1-c1ccc(CNC(=O)[C@@H]2C[C@@H](O)CN2C(=O)[C@@H](NC(=O)CCCCCCN2CCN(c3ccc(Nc4ncc5nc(Nc6ccccc6)n(C6CCCC6)c5n4)cc3)CC2)C(C)(C)C)cc1`, the IC50 in the experiment on A-431 is 245 nM; with NCI-H1975 [1] it was 203 nM; in the experiment with HepG2, > 5000 nM. Besides, the outcome (in [2]; in the experiment on HCC827 [3]; in experiment [6]; in experiment [11]; in experiment [12]; in experiment [14]) was Active. The result in experiment [15] was Active. Moreover, the inhibition entry with HCC827 [4] and in the experiment on NCI-H1975 [5] was “Active” in each case. The figures for the Emax in [7] and in experiment [10] were 80.4% and 90.3%, respectively. Besides, the figures for the DC50 in experiment [8] and in experiment [9] were 0.51 nM and 126 nM, respectively. Further, the result (with HCC827 [13]; in [16]) was inactive.
